The source of these data is BindingDB's records for doi:10.1016/j.bmcl.2007.03.101 (Eli Lilly, 2007).

SMILES strings stand for the structures.

The target of the test is T1, 5-hydroxytryptamine receptor 1A (Homo sapiens, UniProt P08908).
T1 sequence (P08908 whole entry): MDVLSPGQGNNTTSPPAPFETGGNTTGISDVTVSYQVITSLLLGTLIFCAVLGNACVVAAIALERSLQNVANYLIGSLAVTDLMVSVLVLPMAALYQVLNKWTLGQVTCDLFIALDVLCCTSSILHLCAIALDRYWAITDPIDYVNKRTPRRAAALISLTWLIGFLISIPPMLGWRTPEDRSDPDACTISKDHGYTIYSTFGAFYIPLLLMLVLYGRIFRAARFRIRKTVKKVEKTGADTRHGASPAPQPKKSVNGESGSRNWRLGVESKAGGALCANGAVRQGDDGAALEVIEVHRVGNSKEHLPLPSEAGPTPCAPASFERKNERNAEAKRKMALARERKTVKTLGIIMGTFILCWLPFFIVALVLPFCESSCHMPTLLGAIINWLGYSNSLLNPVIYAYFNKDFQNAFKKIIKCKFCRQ
Put plainly: Displacement of [3H]8-OH-DPAT from human 5HT1A expressed in LM(tk-) cells. A digest of the protocol: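 Human 5-HT1A was cloned into L-M(tk-) cells, and membrane homogenates were prepared. Binding used [3H]-8-OH-DPAT as radioligand. Ki (nM) is the mean of runs in triplicate.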
In general terms: In a radioligand displacement assay an active substance lowers the binding of a labelled ligand.

As for `C[C@H]1CN(c2cccc3cc(F)ccc23)CCN1CC[C@H]1OCC2=CC(C(N)=O)=CCC21` (stereo partly drawn) [(1R)-1-(2-((S)-4-(6-fluoronaphthalen-1-yl)-2-methylpiperazin-1-yl)ethyl)-1,3,7,7a-tetrahydroisobenzofuran-5-carboxamide], the affinity corresponds to a Ki of 0.013 µM.
